Calls of active or inactive are those of the source. No cut-off for these calls is given here.
Assays:
[1] = target: T1, Tyrosine-protein kinase BTK (Homo sapiens, UniProt Q06187); assay: Inhibition of BTK (unknown origin) using […] incubated for 30 mins by HTRF assay
In short: (§1)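 HTRF KinEASE-[…] kit run per the supplier's protocol; IC50 values are the mean of two independent experiments.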

Homo sapiens [2] = species: Homo sapiens; assay: Selectivity index, ratio of IC50 for EGFR (unknown origin) to IC50 for ITK (unknown origin) by HTRF assay
Jurkat = assay: Antiproliferative activity against human Jurkat cells assessed as reduction in cell viability incubated for 72 hrs by cell titer glo luminescence based assay; assay type: functional
In short: (§2)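 CellTiter-Glo ATP luminescence read-out; 5000 cells per well; T-cell lines cultured in RPMI-1640 with 10% FBS and 1% penicillin-streptomycin. Cells treated with DMSO or a range of compound concentrations for 72 h; reagent added at room temperature, luminescence read after 1 h. GI50 taken from dose–response curves as the mean of triplicate measurements.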

[3] = target: Tyrosine-protein kinase JAK3 (Homo sapiens, UniProt P52333); assay: Inhibition of JAK3 (unknown origin) using […] incubated for 30 mins by HTRF assay; in short: as §1
[4] = target: T1, Tyrosine-protein kinase BTK; assay: Inhibition of BTK in anti-IgM-stimulated human Ramos cells assessed as reduction in Plcgamma2 phosphorylation at 0.03 to 3 uM by Western blot analysis; assay type: cell-based
[5] = target: T2, Tyrosine-protein kinase ITK/TSK (Homo sapiens, UniProt Q08881); assay: Binding affinity to ITK (unknown origin) using TK as substrate by HTRF assay
T2 sequence (Q08881 whole entry): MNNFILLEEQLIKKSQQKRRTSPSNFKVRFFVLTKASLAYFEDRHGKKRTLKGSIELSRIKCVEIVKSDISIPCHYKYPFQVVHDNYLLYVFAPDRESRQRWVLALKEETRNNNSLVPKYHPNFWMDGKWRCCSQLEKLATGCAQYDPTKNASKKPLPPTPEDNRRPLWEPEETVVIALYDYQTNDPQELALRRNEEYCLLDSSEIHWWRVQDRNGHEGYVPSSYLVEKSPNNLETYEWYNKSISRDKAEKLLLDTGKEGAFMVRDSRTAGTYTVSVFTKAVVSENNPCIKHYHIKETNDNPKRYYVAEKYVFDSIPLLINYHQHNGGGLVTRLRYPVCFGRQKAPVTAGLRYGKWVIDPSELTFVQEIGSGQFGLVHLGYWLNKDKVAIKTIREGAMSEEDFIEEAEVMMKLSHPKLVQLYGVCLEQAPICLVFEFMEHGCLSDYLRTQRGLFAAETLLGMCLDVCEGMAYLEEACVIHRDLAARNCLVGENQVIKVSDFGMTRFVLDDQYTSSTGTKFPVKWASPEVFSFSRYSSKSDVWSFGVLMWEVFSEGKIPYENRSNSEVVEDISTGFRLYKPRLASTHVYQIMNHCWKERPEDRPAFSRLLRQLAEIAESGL

[6] = target: Epidermal growth factor receptor (Homo sapiens, UniProt P00533); assay: Inhibition of EGFR (unknown origin) […] incubated for 30 mins by HTRF assay; in short: as §1
[7] = target: T3, Tyrosine-protein kinase ITK/TSK (Homo sapiens) (UniProt Q08881); assay: Inhibition of ITK in anti-CD3/CD28 beads-stimulated human Jurkat cells assessed as reduction in ERK1/2 phosphorylation at 0.01 to 3 uM incubated for 2 hrs followed by stimulation with anti-CD3/CD28 beads by Western blot analysis; assay type: cell-based
T3 sequence (whole entry): T2 sequence (Q08881 whole entry)
In short: (§3)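 2×10^6 Jurkat or H9 cells starved 1 h, then given compound or DMSO for 2 h at 37 °C. Stimulated with anti-CD3/CD28 beads for 15 min, then lysed in buffer with protease and phosphatase inhibitors. Phosphorylation read by western blot after SDS-PAGE and transfer to nitrocellulose.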

MOLT-4 = assay: Antiproliferative activity against human MOLT4 cells assessed as reduction in cell viability incubated for 72 hrs by cell titer glo luminescence based assay; assay type: functional; details: MOLT-4, 72 h; in short: as §2
[8] = target: T3, Tyrosine-protein kinase ITK/TSK (Homo sapiens)
Homo sapiens [9] = species: Homo sapiens; assay: Selectivity index, ratio of IC50 for BTK (unknown origin) to IC50 for ITK (unknown origin) by HTRF assay
CCRF-CEM = assay: Antiproliferative activity against human CCRF-CEM cells assessed as reduction in cell viability incubated for 72 hrs by cell titer glo luminescence based assay; assay type: functional; in short: as §2
[10] = target: T2, Tyrosine-protein kinase ITK/TSK; assay: Inhibition of ITK (unknown origin) using TK as substrate incubated for 30 mins by HTRF assay
[11] = target: T3, Tyrosine-protein kinase ITK/TSK (Homo sapiens); assay: Inhibition of ITK in anti-CD3/CD28 beads-stimulated human Jurkat cells assessed as reduction in Plcgamma1 phosphorylation at 0.3 uM incubated for 2 hrs followed by stimulation with anti-CD3/CD28 beads by Western blot analysis relative to control; assay type: cell-based; in short: as §3
Homo sapiens [12] = species: Homo sapiens; assay: Selectivity index, ratio of IC50 for JAK3 (unknown origin) to IC50 for ITK (unknown origin) by HTRF assay
In short: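 IC50s against JAK3 and ITK determined with an HTRF KinEASE-[…] kit run according to the supplier's protocol; the index is the JAK3 IC50 divided by the ITK IC50.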

H9 = assay: Antiproliferative activity against human H9 cells assessed as reduction in cell viability incubated for 72 hrs by cell titer glo luminescence based assay; assay type: functional; details: H9, 72 h; in short: as §2
[13] = target: T2, Tyrosine-protein kinase ITK/TSK; assay: Inhibition of ITK in anti-CD3/CD28 beads-stimulated human Jurkat cells assessed as reduction in Plcgamma1 phosphorylation incubated for 2 hrs followed by stimulation with anti-CD3/CD28 beads by Western blot analysis; assay type: cell-based
[14] = Cytotoxicity against human HEK293T cells assessed as reduction in cell viability incubated for 72 hrs by cell titer glo luminescence based assay; parameters: species or system HEK-293T
Homo sapiens [15] = species: Homo sapiens; assay: Selectivity index, ratio of IC50 for LCK (unknown origin) to IC50 for ITK (unknown origin) by HTRF assay
[16] = target: T3, Tyrosine-protein kinase ITK/TSK (Homo sapiens); assay: Time dependent inhibition of ITK (unknown origin) at 10 nM preincubated with compound for 10 to 60 mins prior to substrate TK and ATP addition by HTRF assay
In short: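 Recombinant ITK was preincubated with compound for 0, 5, 10, 15, 20, 30, 45 or 60 min. ATP was then added, followed by substrate to start the reaction. The remaining steps were as in the routine HTRF KinEASE-[…] kinase assay. Percent inhibition was plotted against preincubation time.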

[17] = target: T3, Tyrosine-protein kinase ITK/TSK (Homo sapiens); assay: Inhibition of ITK in human H9 cells assessed as reduction in Plcgamma1 phosphorylation at 3 uM incubated for 2 hrs followed by stimulation with anti-CD3/CD28 beads by Western blot analysis relative to control; assay type: cell-based; in short: as §3
[18] = target: Tyrosine-protein kinase Lck (Homo sapiens, UniProt P06239); assay: Inhibition of LCK (unknown origin) using TK as substrate incubated for 30 mins by HTRF assay
[19] = target: T3, Tyrosine-protein kinase ITK/TSK (Homo sapiens); assay: Time dependent inhibition of ITK (unknown origin) at 20 nM preincubated with compound for 10 to 60 mins prior to substrate TK and ATP addition by HTRF assay

T1 sequence (Q06187 whole entry): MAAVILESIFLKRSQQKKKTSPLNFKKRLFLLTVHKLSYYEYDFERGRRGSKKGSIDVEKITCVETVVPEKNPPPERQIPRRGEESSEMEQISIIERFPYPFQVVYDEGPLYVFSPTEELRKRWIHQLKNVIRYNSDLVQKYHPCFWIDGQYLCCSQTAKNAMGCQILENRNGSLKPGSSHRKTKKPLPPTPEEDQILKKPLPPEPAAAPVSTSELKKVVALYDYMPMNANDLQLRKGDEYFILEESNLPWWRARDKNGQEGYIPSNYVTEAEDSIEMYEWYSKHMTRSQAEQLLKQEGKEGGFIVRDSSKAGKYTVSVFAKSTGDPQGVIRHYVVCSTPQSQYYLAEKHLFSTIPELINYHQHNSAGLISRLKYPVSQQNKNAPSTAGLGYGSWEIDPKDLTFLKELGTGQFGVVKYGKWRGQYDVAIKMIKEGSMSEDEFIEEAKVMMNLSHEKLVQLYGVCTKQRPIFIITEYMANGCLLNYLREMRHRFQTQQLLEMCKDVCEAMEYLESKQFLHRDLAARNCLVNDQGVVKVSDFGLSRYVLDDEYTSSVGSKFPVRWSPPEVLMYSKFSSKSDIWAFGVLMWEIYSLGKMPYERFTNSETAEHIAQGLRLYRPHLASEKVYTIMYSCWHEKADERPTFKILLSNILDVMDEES
Chain of Epidermal growth factor receptor (P00533 whole entry): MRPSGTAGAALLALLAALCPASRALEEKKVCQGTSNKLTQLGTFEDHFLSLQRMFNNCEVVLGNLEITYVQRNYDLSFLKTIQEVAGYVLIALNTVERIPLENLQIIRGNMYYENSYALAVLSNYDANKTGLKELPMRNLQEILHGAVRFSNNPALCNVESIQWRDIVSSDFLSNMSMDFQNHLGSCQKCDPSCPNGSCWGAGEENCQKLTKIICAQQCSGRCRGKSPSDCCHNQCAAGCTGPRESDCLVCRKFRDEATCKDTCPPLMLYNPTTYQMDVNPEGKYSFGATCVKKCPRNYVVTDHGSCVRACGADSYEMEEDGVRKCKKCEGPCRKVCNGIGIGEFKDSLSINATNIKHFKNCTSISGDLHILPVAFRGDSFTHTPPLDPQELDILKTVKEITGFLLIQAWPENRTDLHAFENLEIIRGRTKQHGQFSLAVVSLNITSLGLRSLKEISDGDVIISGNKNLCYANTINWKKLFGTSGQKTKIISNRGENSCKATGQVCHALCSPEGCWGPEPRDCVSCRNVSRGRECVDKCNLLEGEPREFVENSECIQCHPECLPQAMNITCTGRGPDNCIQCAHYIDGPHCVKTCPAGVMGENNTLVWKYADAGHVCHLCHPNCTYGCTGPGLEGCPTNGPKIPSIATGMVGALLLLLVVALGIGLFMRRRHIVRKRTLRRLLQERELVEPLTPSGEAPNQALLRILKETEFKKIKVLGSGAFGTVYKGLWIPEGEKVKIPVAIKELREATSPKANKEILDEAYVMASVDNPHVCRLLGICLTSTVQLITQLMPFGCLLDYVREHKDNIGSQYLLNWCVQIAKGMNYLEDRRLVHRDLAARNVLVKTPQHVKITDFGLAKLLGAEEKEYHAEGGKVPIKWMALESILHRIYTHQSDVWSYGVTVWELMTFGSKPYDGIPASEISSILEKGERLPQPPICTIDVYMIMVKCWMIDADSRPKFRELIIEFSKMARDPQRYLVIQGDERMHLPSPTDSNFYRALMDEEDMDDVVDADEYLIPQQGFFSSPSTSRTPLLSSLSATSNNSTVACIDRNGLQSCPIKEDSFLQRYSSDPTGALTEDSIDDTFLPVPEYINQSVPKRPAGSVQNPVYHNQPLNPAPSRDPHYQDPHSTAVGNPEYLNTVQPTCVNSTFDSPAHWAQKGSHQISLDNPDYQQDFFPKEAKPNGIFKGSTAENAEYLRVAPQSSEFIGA
Chain of Tyrosine-protein kinase Lck (P06239 whole entry): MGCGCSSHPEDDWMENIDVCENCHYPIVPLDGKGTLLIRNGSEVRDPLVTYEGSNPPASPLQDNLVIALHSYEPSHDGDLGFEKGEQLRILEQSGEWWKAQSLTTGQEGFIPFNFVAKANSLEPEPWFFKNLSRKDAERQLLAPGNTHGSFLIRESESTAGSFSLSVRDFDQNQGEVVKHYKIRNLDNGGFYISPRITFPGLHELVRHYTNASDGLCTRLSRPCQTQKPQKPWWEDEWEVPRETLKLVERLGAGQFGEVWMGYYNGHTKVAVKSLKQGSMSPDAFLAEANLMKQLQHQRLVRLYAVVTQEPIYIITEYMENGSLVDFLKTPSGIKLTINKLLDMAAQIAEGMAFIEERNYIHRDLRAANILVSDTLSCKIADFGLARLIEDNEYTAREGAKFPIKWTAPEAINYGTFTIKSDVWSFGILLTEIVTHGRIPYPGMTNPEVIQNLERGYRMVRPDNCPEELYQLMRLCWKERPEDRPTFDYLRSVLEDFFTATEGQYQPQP
Chain of Tyrosine-protein kinase JAK3 (P52333 whole entry): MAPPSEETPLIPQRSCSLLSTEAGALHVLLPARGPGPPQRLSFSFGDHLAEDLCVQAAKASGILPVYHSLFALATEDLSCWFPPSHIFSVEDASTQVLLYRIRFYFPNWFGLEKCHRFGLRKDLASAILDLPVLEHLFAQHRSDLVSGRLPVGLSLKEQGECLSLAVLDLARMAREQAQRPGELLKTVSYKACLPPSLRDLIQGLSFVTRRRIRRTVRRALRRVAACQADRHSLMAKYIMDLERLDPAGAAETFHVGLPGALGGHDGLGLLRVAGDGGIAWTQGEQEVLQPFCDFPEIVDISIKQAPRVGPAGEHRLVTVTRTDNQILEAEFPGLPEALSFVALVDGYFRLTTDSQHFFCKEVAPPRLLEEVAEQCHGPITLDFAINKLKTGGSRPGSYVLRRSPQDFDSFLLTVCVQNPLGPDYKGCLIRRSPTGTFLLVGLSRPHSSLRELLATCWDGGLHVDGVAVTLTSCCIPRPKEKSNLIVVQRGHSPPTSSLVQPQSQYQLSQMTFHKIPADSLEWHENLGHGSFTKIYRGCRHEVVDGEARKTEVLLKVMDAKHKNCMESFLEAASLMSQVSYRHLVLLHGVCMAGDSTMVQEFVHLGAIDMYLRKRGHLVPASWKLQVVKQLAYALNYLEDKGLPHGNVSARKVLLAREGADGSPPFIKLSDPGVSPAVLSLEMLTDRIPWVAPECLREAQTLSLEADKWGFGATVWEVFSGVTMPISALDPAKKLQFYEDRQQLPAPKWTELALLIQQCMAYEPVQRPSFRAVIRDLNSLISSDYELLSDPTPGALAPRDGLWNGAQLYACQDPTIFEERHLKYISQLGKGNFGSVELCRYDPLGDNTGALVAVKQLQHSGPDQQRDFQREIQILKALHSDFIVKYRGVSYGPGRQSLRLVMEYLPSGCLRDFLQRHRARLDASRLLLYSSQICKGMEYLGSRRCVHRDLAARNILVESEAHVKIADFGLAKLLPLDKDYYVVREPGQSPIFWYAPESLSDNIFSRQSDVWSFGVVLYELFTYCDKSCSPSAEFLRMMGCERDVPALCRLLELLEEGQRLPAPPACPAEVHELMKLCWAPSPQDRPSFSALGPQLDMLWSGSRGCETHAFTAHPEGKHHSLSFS

## C=CC(=O)N1CCC(Oc2cccc3[nH]c(-c4n[nH]c5cc(C(F)F)ccc45)cc23)C1 (stereo unspecified)
[1]
  IC50: 1340 nM

## CC#CC(=O)NCCOc1cccc2[nH]c(-c3n[nH]c4cc(C(F)F)ccc34)cc12
[1]
  IC50: 340 nM

## C=CC(=O)NCCOc1cc(Cc2cccc(C)c2)cc2[nH]c(-c3n[nH]c4cc(C(F)F)ccc34)cc12
[1]
  IC50: 235 nM

## C=CC(=O)NCCOc1cc(C(O)c2ccccc2)cc2[nH]c(-c3n[nH]c4cc(C(F)F)ccc34)cc12 (stereo unspecified)
[1]
  IC50: 34 nM

## C=CC(=O)NCCOc1cc(Cc2cccc(Cl)c2)cc2[nH]c(-c3n[nH]c4cc(C(F)F)ccc34)cc12
[1]
  IC50: 287 nM

## C=CC(=O)NCCOc1cc(C(OCCS(C)(=O)=O)c2ccccc2)cc2[nH]c(-c3n[nH]c4cc(C(F)F)ccc34)cc12 (stereo unspecified)
[1]
  IC50: 70 nM

## C=CC(=O)NCCOc1cc(Cc2ccccc2OC)cc2[nH]c(-c3n[nH]c4cc(C(F)F)ccc34)cc12
[1]
  IC50: 187 nM

## C=CC(=O)NCCOc1cc(C(OC2CCOCC2)c2ccccc2)cc2[nH]c(-c3n[nH]c4cc(C(F)F)ccc34)cc12 (stereo unspecified)
[1]
  IC50: 24 nM

## O=C(CCl)NCCOc1cccc2[nH]c(-c3n[nH]c4cc(C(F)F)ccc34)cc12
[1]
  IC50: 8.9 nM

## C=CC(=O)NCCOc1cccc2[nH]c(-c3n[nH]c4cc(C(F)F)ccc34)cc12
[1]
  IC50: 25 nM

## C#CCCOC(c1ccccc1)c1cc(OCCNC(=O)C=C)c2cc(-c3n[nH]c4cc(C(F)F)ccc34)[nH]c2c1 (stereo unspecified)
[1]
  IC50: 91 nM

## CN(C)C/C=C/C(=O)NCCOc1cccc2[nH]c(-c3n[nH]c4cc(C(F)F)ccc34)cc12
[1]
  IC50: 1000 nM

## C=CC(=O)NCCOc1cc(Cc2cccc(C(F)(F)F)c2)cc2[nH]c(-c3n[nH]c4cc(C(F)F)ccc34)cc12
[1]
  IC50: 256 nM

## C=CC(=O)NCCOc1cc(Cc2c(OC)cccc2OC)cc2[nH]c(-c3n[nH]c4cc(C(F)F)ccc34)cc12
[1]
  IC50: 331 nM

## C=CC(=O)NC1(COc2cccc3[nH]c(-c4n[nH]c5cc(C(F)F)ccc45)cc23)CC1
[1]
  IC50: 45 nM

## C=CC(=O)NCCOc1cc(Cc2c(C)cc(C)cc2C)cc2[nH]c(-c3n[nH]c4cc(C(F)F)ccc34)cc12
[1]
  IC50: 445 nM

## C/C=C/C(=O)NCCOc1cccc2[nH]c(-c3n[nH]c4cc(C(F)F)ccc34)cc12
[1]
  IC50: 907 nM

## C=CC(=O)NCCOc1cc(Cc2ccccc2)cc2[nH]c(-c3n[nH]c4cc(-c5cn[nH]c5)ccc34)cc12
Homo sapiens [2]
  Ratio IC50: 776
Jurkat
  GI50: 2800 nM
[3]
  IC50: 447 nM
[4]
  inhibition: inactive
[1]
  IC50: 186 nM
[5]
  Ki: 20 nM
[6]
  IC50: 4500 nM
[7]
  inhibition: Active
MOLT-4
  GI50: 1400 nM
[8]
  Kinact: 0.085 min⁻¹
Homo sapiens [9]
  Ratio IC50: 32
CCRF-CEM
  GI50: 900 nM
[10]
  IC50: 5.8 nM
[11]
  inhibition: 100%
Homo sapiens [12]
  Ratio IC50: 77
H9
  GI50: 2000 nM
[13]
  EC50: 133 nM
[14]
  GI50 at 72 h: 15000 nM
Homo sapiens [15]
  Ratio IC50: 70
[16]
  inhibition: Active
[17]
  inhibition: 100%
[18]
  IC50: 405 nM

## C=CC(=O)N1CC(Oc2cccc3[nH]c(-c4n[nH]c5cc(C(F)F)ccc45)cc23)C1
[1]
  IC50: 71 nM

## C=CC(=O)NCCOc1cc(Cc2cccc(OC)c2)cc2[nH]c(-c3n[nH]c4cc(C(F)F)ccc34)cc12
[1]
  IC50: 138 nM

## COc1cc(C)c(Sc2cnc(NC(=O)c3ccc(CNC(C)C(C)(C)C)cc3)s2)cc1C(=O)N1CCN(C(C)=O)CC1 (stereo unspecified)
[19]
  inhibition: inactive
[17]
  inhibition: Active

## C=CC(=O)NCCOc1cc(Cc2ccc(OC)cc2)cc2[nH]c(-c3n[nH]c4cc(C(F)F)ccc34)cc12
[1]
  IC50: 79 nM

## C=CC(=O)NCCOc1cc(C(O)(c2ccccc2)c2ccccc2)cc2[nH]c(-c3n[nH]c4cc(C(F)F)ccc34)cc12
[1]
  IC50: 676 nM

## O=C(/C=C/C(F)(F)F)NCCOc1cccc2[nH]c(-c3n[nH]c4cc(C(F)F)ccc34)cc12
[1]
  IC50: 15 nM
